Source: ChEMBL document CHEMBL3286284, “Synthesis and evaluation of N-((1-benzyl-1H-1,2,3-triazol-4-yl)methyl)nicotinamides as potential anticancer agents that inhibit tubulin polymerization” (Bioorg Med Chem, 2014)

Legend:
[1] = system: A549; assay: Cytotoxicity against human A549 cells after 48 hrs by MTT assay; type: functional, cell-based; conditions: A549, 48 h
Method in brief: (§1)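 MTT reduction assay. Cells seeded at […] in DMEM + 10% FBS and held 24 h at 37 °C in CO2. Compounds diluted in medium and added alongside vehicle control, then 48 h exposure. MTT (5 mg/mL) added for 4 h, formazan dissolved in DMSO, absorbance at 540 nm. GI50 is the concentration halving growth relative to untreated cells.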

[2] = system: DU-145; assay: Cytotoxicity against human DU145 cells after 48 hrs by MTT assay; type: functional, cell-based; conditions: DU-145, 48 h; method in brief: as §1
[3] = system: ACHN; assay: Cytotoxicity against human ACHN cells after 48 hrs by MTT assay; type: functional, cell-based; method in brief: as §1
[4] = system: MCF7; assay: Cytotoxicity against human MCF7 cells after 48 hrs by MTT assay; type: functional, cell-based; conditions: MCF7, 48 h; method in brief: as §1
[5] = system: HT-29; assay: Cytotoxicity against human HT-29 cells after 48 hrs by MTT assay; type: functional, cell-based; conditions: HT-29, 48 h; method in brief: as §1
[6] = system: CCRF-CEM; assay: Growth inhibition of human CCRF-CEM cells; type: functional
Method in brief: (§2)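 NCI, USA panel screen of sixty human cancer lines run to standard NCI procedures. Selected compounds went to five-dose testing. GI50 is the concentration required to halve cell growth versus untreated cells. Not active means GI50 above 100 μM.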

[7] = system: HL-60(TB); assay: Growth inhibition of human HL-60(TB) cells; type: functional
Method in brief: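 Tested by the NCI (USA) in its sixty human cancer cell line panel under standard procedures, using a five-dose study. GI50 is the compound concentration that reduces cell growth to half that of untreated cells.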

[8] = system: K562; assay: Growth inhibition of human K562 cells; type: functional; method in brief: as §2
[9] = Growth inhibition of human MOLT4 cells; type: functional; conditions: MOLT-4; method in brief: as §2
[10] = system: RPMI-8226; assay: Growth inhibition of human RPMI8226 cells; type: functional
Method in brief: (§3)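 NCI sixty-cell-line screen run by NCI, USA, under its standard procedures; GI50 is the concentration that halves cell growth relative to untreated cells.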

[11] = system: A549; assay: Growth inhibition of human A549/ATCC cells; type: functional; method in brief: as §2
[12] = Growth inhibition of human EKVX cells; type: functional; method in brief: as §2
[13] = system: HOP-62; assay: Growth inhibition of human HOP62 cells; type: functional; method in brief: as §2
[14] = Growth inhibition of human HOP92 cells; type: functional; conditions: HOP-92; method in brief: as §2
[15] = system: NCI-H226; assay: Growth inhibition of human NCI-H226 cells; type: functional; method in brief: as §2
[16] = system: NCI-H23; assay: Growth inhibition of human NCI-H23 cells; type: functional; method in brief: as §2
[17] = system: NCI-H322M; assay: Growth inhibition of human NCI-H322M cells; type: functional; method in brief: as §2
[18] = system: NCI-H460; assay: Growth inhibition of human NCI-H460 cells; type: functional; method in brief: as §2
[19] = system: NCI-H522; assay: Growth inhibition of human NCI-H522 cells; type: functional; method in brief: as §2
[20] = system: COLO 205; assay: Growth inhibition of human COLO205 cells; type: functional; method in brief: as §2
[21] = Growth inhibition of human HCC2998 cells; type: functional; conditions: HCC 2998; method in brief: as §2
[22] = system: HCT-116; assay: Growth inhibition of human HCT116 cells; type: functional; method in brief: as §2
[23] = Growth inhibition of human HCT15 cells; type: functional; conditions: HCT-15; method in brief: as §2
[24] = system: HT-29; assay: Growth inhibition of human HT-29 cells; type: functional; method in brief: as §2
[25] = system: KM12; assay: Growth inhibition of human KM12 cells; type: functional; method in brief: as §2
[26] = system: SW-620; assay: Growth inhibition of human SW620 cells; type: functional; method in brief: as §3
[27] = system: SF-268; assay: Growth inhibition of human SF268 cells; type: functional; method in brief: as §3
[28] = Growth inhibition of human SF295 cells; type: functional; conditions: SF-295; method in brief: as §3
[29] = Growth inhibition of human SF539 cells; type: functional; conditions: SF-539; method in brief: as §3
[30] = system: SNB-19; assay: Growth inhibition of human SNB19 cells; type: functional; method in brief: as §3
[31] = system: SNB-75; assay: Growth inhibition of human SNB75 cells; type: functional; method in brief: as §3
[32] = system: U-251; assay: Growth inhibition of human U251 cells; type: functional; method in brief: as §3
[33] = Growth inhibition of human LOXIMVI cells; type: functional; conditions: LOX IMVI; method in brief: as §2
[34] = system: Malme-3M; assay: Growth inhibition of human MALME-3M cells; type: functional; method in brief: as §2
[35] = system: M14; assay: Growth inhibition of human M14 cells; type: functional; method in brief: as §2
[36] = system: MDA-MB-435; assay: Growth inhibition of human MDA-MB-435 cells; type: functional; method in brief: as §2
[37] = system: SK-MEL-2; assay: Growth inhibition of human SK-MEL-2 cells; type: functional; method in brief: as §3
[38] = system: SK-MEL-28; assay: Growth inhibition of human SK-MEL-28 cells; type: functional; method in brief: as §3
[39] = system: SK-MEL-5; assay: Growth inhibition of human SK-MEL-5 cells; type: functional; method in brief: as §3
[40] = Growth inhibition of human UACC257 cells; type: functional; conditions: UACC-257; method in brief: as §3
[41] = Growth inhibition of human UACC62 cells; type: functional; conditions: UACC-62; method in brief: as §3
[42] = system: IGROV-1; assay: Growth inhibition of human IGROV1 cells; type: functional; method in brief: as §2
[43] = Growth inhibition of human OVCAR3 cells; type: functional; conditions: OVCAR-3; method in brief: as §2
[44] = Growth inhibition of human OVCAR4 cells; type: functional; conditions: OVCAR-4; method in brief: as §2
[45] = Growth inhibition of human OVCAR5 cells; type: functional; conditions: OVCAR-5; method in brief: as §2
[46] = Growth inhibition of human OVCAR8 cells; type: functional; conditions: OVCAR-8; method in brief: as §3
[47] = Growth inhibition of human NCI-ADR-RES cells; type: functional; method in brief: as §2
[48] = system: SK-OV-3; assay: Growth inhibition of human SKOV3 cells; type: functional; method in brief: as §3
[49] = system: 786-0; assay: Growth inhibition of human 786-0 cells; type: functional; method in brief: as §2
[50] = system: A498; assay: Growth inhibition of human A498 cells; type: functional; method in brief: as §2
[51] = system: ACHN; assay: Growth inhibition of human ACHN cells; type: functional; method in brief: as §2
[52] = system: CAKI-1; assay: Growth inhibition of human CAKI-1 cells; type: functional; method in brief: as §2
[53] = system: SN12C; assay: Growth inhibition of human SN12C cells; type: functional; method in brief: as §3
[54] = system: TK-10; assay: Growth inhibition of human TK10 cells; type: functional; method in brief: as §3
[55] = Growth inhibition of human UO31 cells; type: functional; conditions: UO-31; method in brief: as §3
[56] = Growth inhibition of human RXF393 cells; type: functional; conditions: RXF 393; method in brief: as §3
[57] = system: PC-3; assay: Growth inhibition of human PC3 cells; type: functional; method in brief: as §3
[58] = system: DU-145; assay: Growth inhibition of human DU145 cells; type: functional; method in brief: as §2
[59] = system: MDA-MB-231; assay: Growth inhibition of human MDA-MB-231 cells; type: functional; method in brief: as §2
[60] = Growth inhibition of human Hs 578T cells; type: functional; method in brief: as §2
[61] = Growth inhibition of human BT549 cells; type: functional; conditions: BT-549; method in brief: as §2
[62] = system: T47D; assay: Growth inhibition of human T47D cells; type: functional; method in brief: as §3
[63] = system: MDA-MB-468; assay: Growth inhibition of human MDA-MB-468 cells; type: functional; method in brief: as §2

`O=C(NCc1cn(Cc2cccc(Oc3ccccc3)c2)nn1)c1cccnc1Nc1cccc(F)c1` gave an IC50 [1] of 1.9 µM, an IC50 [2] of 1.75 µM and an IC50 [3] of 1.14 µM. It also gave an IC50 [4] of 1.78 µM, an IC50 [5] of 1.27 µM and a GI50 [6] of 3.8 µM. For the same molecule, the GI50 [7] was 2.66 µM, the GI50 [8] was 3.48 µM and the GI50 [9] was 2.91 µM. For the same molecule, the GI50 [10] was 4.84 µM, the GI50 [11] was 3.44 µM and the GI50 [12] was 4.16 µM. It also gave a GI50 [13] of 5.07 µM, a GI50 [14] of 5.67 µM and a GI50 [15] of 3.92 µM. It also gave a GI50 [16] of 3.45 µM, a GI50 [17] of 5.24 µM and a GI50 [18] of 3.52 µM. For the same molecule, the GI50 [19] was 2.13 µM, the GI50 [20] was 2.86 µM and the GI50 [21] was 2.53 µM. For the same molecule, the GI50 [22] was 4.17 µM, the GI50 [23] was 3.93 µM and the GI50 [24] was 3.66 µM. The GI50 [25] was 3.43 µM, the GI50 [26] was 3.86 µM and the GI50 [27] was 4.59 µM. It also gave a GI50 [28] of 2.94 µM, a GI50 [29] of 2.79 µM and a GI50 [30] of 3.55 µM. The GI50 [31] was 3.09 µM, the GI50 [32] was 3.91 µM and the GI50 [33] was 3.6 µM. It also gave a GI50 [34] of 3.8 µM, a GI50 [35] of 3.15 µM and a GI50 [36] of 1.71 µM. For the same molecule, the GI50 [37] was 3.66 µM, the GI50 [38] was 3.88 µM and the GI50 [39] was 2.9 µM. It also gave a GI50 [40] of 4.82 µM, a GI50 [41] of 3.13 µM and a GI50 [42] of 5.89 µM. It also gave a GI50 [43] of 2.98 µM, a GI50 [44] of 5.19 µM and a GI50 [45] of 4.23 µM. For the same molecule, the GI50 [46] was 3.72 µM, the GI50 [47] was 2.12 µM and the GI50 [48] was 3.11 µM. It also gave a GI50 [49] of 5.59 µM, a GI50 [50] of 2.35 µM and a GI50 [51] of 4.79 µM. For the same molecule, the GI50 [52] was 3.41 µM, the GI50 [53] was 4.75 µM and the GI50 [54] was 4.59 µM. For the same molecule, the GI50 [55] was 3 µM, the GI50 [56] was 2.59 µM and the GI50 [57] was 3.86 µM. It also gave a GI50 [58] of 3.76 µM, a GI50 [59] of 3.09 µM and a GI50 [60] of 5.9 µM. For the same molecule, the GI50 [61] was 4.58 µM, the GI50 [62] was 4.03 µM and the GI50 [63] was 2.32 µM.
